Measured values: ChEMBL document CHEMBL5038597 (J Med Chem, 2021)
Active and inactive are the calls of the source. No cut-off for these calls is given here.

Experiments:
THP-1 [1] = assay: Anti-inflammatory activity against human THP-1 monocytes assessed as reduction in LPS-induced IFNgamma release pretreated for 30 mins followed LPS stimulation and measured after 24 hrs by multiplex chemiluminescence detection method; assay type: functional, cell-based
Summary of the method: (§1)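 THP-1-Lucia NF-κB monocytes (1 × 10⁵/well, 0.1% FBS medium) pretreated 30 min with compound (ethanol stock, final 0.1% ethanol vehicle), then 50 ng/mL LPS for 24 h.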

THP-1 [2] = assay: Cytotoxicity against human THP-1 monocytes assessed as LDH release at 0.001 to 1000 nM incubated for 24 hrs in absence of LPS by LDH assay; assay type: toxicity, cell-based; conditions: thp-1, 24 h, 1 µM, dose 0.001-1000 nM
Summary of the method: (§2)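 THP-1-Lucia monocytes (1 × 10⁵/well) exposed 24 h to compound without LPS (1 pM upward; 0.1% ethanol vehicle). Supernatant LDH absorbance at 490 nm with 690 nm background; 2% Triton X-100 lysis defined maximum release, untreated cells spontaneous release; expressed as % LDH release relative to LPS ± SEM, n = 3.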

THP-1 [3] = assay: Anti-inflammatory activity against human THP-1 monocytes assessed as reduction in LPS-induced IFNgamma release at 0.01 nM to 100 nM pretreated for 30 mins followed LPS stimulation and measured after 24 hrs by multiplex chemiluminescence detection method; assay type: functional; conditions: time 24.5 hrs; summary of the method: as §1
[4] = biological target: T1, Nuclear factor NF-kappa-B complex (Homo sapiens) (UniProt Q00653+P19838+Q04206); assay: Inhibition of LPS-induced NF-kappaB activation in human THP-1 monocytes expressing luciferase gene at 0.01 to 100 nM pretreated for 30 mins followed by LPS stimulation and measured after 24 hrs by bioluminescence analysis; assay type: cell-based; conditions: dose 0.01-100 nM, time 24.5 hr
T1 sequence (P19838 whole entry, looked up): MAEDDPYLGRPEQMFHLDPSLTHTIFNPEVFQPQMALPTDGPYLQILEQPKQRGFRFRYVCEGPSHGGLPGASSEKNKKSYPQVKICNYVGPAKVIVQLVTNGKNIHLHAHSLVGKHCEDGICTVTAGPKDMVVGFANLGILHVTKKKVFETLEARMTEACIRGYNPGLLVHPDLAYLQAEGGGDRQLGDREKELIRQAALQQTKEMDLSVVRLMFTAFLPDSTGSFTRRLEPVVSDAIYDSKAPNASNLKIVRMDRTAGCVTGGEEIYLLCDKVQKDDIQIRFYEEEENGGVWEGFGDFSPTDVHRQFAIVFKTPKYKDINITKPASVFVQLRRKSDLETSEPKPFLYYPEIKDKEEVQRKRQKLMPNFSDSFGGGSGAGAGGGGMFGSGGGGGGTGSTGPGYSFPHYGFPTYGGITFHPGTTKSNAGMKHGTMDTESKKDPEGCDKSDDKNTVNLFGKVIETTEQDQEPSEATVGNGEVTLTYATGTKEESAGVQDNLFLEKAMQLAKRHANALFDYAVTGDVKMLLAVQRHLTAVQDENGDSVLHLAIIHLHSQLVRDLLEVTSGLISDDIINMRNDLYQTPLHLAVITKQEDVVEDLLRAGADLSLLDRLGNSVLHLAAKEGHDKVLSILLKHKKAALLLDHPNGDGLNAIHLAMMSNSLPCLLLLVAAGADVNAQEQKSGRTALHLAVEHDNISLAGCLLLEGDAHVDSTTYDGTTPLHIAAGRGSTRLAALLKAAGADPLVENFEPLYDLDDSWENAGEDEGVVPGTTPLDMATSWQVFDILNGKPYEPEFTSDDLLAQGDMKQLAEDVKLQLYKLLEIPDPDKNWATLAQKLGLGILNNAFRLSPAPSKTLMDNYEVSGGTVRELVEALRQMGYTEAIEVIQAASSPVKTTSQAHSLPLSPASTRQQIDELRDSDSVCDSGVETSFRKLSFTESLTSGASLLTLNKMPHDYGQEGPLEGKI
T1 sequence (Q00653 whole entry, looked up): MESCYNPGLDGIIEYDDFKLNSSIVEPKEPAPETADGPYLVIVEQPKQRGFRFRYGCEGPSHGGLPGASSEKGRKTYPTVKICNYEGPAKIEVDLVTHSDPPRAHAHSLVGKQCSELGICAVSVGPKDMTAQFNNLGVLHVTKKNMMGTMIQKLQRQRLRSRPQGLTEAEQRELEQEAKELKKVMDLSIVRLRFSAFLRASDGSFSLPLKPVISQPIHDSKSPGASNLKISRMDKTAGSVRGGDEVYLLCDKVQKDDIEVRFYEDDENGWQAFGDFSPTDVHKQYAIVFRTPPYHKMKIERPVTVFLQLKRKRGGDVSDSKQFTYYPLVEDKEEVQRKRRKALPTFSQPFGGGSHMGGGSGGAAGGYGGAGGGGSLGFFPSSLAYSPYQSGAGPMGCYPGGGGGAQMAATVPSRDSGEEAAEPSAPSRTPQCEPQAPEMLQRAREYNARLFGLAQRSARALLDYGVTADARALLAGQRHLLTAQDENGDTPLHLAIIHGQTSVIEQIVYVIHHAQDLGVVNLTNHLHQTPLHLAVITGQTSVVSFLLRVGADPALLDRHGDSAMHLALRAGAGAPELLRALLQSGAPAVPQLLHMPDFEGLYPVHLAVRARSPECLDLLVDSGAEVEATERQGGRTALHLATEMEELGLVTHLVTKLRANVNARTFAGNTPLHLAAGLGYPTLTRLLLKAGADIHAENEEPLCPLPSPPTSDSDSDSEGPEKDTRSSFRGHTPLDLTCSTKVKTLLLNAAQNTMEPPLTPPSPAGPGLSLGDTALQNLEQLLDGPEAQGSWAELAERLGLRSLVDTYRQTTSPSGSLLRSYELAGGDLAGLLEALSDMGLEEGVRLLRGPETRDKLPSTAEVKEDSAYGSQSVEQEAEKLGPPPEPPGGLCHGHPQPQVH
T1 sequence (Q04206 whole entry, looked up): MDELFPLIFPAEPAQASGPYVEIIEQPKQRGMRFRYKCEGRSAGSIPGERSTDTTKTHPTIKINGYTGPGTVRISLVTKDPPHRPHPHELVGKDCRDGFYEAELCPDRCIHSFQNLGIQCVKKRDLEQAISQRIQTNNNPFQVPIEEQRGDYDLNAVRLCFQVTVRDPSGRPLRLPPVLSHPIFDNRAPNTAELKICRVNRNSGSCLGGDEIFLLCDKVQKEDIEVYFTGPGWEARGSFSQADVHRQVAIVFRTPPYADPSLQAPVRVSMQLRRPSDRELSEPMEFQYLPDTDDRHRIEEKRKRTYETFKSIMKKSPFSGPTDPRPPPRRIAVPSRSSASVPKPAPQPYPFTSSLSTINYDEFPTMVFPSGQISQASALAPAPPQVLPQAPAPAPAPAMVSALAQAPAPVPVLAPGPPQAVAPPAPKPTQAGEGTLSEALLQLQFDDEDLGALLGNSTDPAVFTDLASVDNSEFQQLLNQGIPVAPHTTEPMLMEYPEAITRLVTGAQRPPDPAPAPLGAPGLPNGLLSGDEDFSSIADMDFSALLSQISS
Summary of the method: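 Secreted luciferase in supernatant read with QUANTI-Luc by bioluminescence, normalized to BCA protein (lum/abs ratio, two replicates), expressed as % of LPS response; mean ± SEM, n = 3.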

Mus musculus [5] = assay: Anti-inflammatory activity in zymosan-induced C57BL/6J mouse model of peritonitis assessed as reduced neutrophil influx at 11 mg/kg, ip treated 1 hr prior to zymosan administration (reference value: 100 %); assay type: functional; design: scale not given: the % may be the effect or the level left
Mus musculus [6] = species: Mus musculus; assay: Anti-inflammatory activity in zymosan-induced C57BL/6J mouse model of peritonitis assessed as change in polymorphonuclear cell count; assay type: functional, organism-based
Summary of the method: (§3)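 Male C57BL/6J mice (9 weeks) given zymosan 1 mg/mouse ip (40 mg/kg); compound (2 or 6 μg/kg) or dexamethasone (1 mg/kg) ip 30 min before and 1 h after zymosan. Peritoneal lavage 24 h post-zymosan; cells counted with Turk's solution, stained Ly6G/F4/80/CD11b, PMN as Ly6G⁺ by flow cytometry; % of vehicle + zymosan maximal response; n = 5 mice/group, one-way ANOVA.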

THP-1 [7] = assay: Cytoprotection against LPS-stimulated human THP-1 monocytes toxicity assessed as reduction LDH release at 1 uM incubated for 24 hrs by LDH assay; assay type: functional
Summary of the method: (§4)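 Supernatant LDH read at 490 nm minus 690 nm background; maximum release from 2% Triton X-100 lysis; expressed as % LDH release relative to LPS ± SEM, n = 3.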

Mus musculus [8] = assay: (§5) Anti-inflammatory activity in zymosan-induced C57BL/6J mouse model of peritonitis assessed as maximal response at 1 mg/kg, ip treated 30 mins prior to zymosan administration and once again 1 hr after zymosan administration and measured 24 hrs post zymosan injection by flow cytometry analysis (reference value: 100 %); assay type: functional; conditions: time 24.5 hrs; summary of the method: as §3
Mus musculus [9] = species: Mus musculus; assay: Anti-inflammatory activity in zymosan-induced C57BL/6J mouse model of peritonitis assessed as change in macrophage cell count; assay type: functional, organism-based
THP-1 [10] = assay: Cytotoxicity against human THP-1 monocytes assessed as LDH release at 1 uM incubated for 24 hrs in absence of LPS by LDH assay; assay type: toxicity, cell-based; conditions: thp-1, 24 h; summary of the method: as §2
Mus musculus [11] = species: Mus musculus; assay: Anti-inflammatory activity in zymosan-induced C57BL/6J mouse model of peritonitis assessed as change in monocyte cell count; assay type: functional, organism-based
Mus musculus [12] = assay: Anti-inflammatory activity in C57BL/6J mouse model of carrageenan-induced paw edema assessed as reduction in paw swelling at 2 ug/kg, ip administered 30 mins prior to carrageenan injection; assay type: functional, organism-based; conditions: dose 2.0 µg/kg
Summary of the method: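 Male C57BL/6 mice dosed 30 min before intraplantar 50 μL 1% carrageenan (saline in contralateral paw); test compound 2 μg/kg ip, naproxen 50 mg/kg po. Paw thickness difference tracked over time (to 72 h) with a lever gauge as edema index; mean ± SEM, n = 3 mice/group.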

THP-1 [13] = assay: Anti-inflammatory activity against human THP-1 monocytes assessed as reduction in LPS-induced IL-1beta release at 0.01 nM to 100 nM pretreated for 30 mins followed LPS stimulation and measured after 24 hrs by multiplex chemiluminescence detection method; assay type: functional; conditions: time 24.5 hrs; summary of the method: as §1
THP-1 [14] = assay: Cytotoxicity against human THP-1 monocytes assessed as LDH release at 1 pM incubated for 24 hrs in absence of LPS by LDH assay; assay type: toxicity, cell-based; conditions: thp-1, 24 h; summary of the method: as §2
THP-1 [15] = assay: Anti-inflammatory activity against human THP-1 monocytes assessed as reduction in LPS-induced IFNgamma release at 1 pM pretreated for 30 mins followed LPS stimulation and measured after 24 hrs by multiplex chemiluminescence detection method; assay type: functional, cell-based; conditions: time 24.5 hrs; summary of the method: as §1
[16] = biological target: T1, Nuclear factor NF-kappa-B complex (Homo sapiens); assay: Inhibition of TNFalpha-stimulated NF-kappaB activity (unknown origin) expressed in mouse primary smooth muscle cells at 1 nM pretreated for 30 mins followed by TNFalpha stimulation and incubated for 24 hrs by SEAP reporter gene assay; assay type: cell-based; conditions: THP-1, time 24.5 hrs
Summary of the method: (§6)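 Mouse primary vascular SMCs in DMEM with 25 mM glucose, serum-restricted (1% FBS) 24 h, transfected 24 h with pNF-κB-SEAP, pretreated 30 min, then TNF-α 1 ng/mL for 24 h; 0.1% ethanol vehicle. Secreted alkaline phosphatase measured in supernatant; fold change vs vehicle, mean ± SEM of 6–8 independent experiments.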

THP-1 [17] = assay: Induction of phagocytosis in human THP-1-MF0 macrophages at 100 nM pretreated for 30 mins followed by fluorescently labeled Escherichia coli derived bio-particles addition and measured after 2 hrs; assay type: functional, cell-based; conditions: time 2.5 hrs
Summary of the method: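 THP-1 monocytes differentiated with 16 nM PMA 48 h plus 24 h rest; 1 × 10⁵ macrophages/well in 0.1% serum adhered 1.5 h, treated 30 min (1 fM–1 μM), medium replaced with fluorescent E. coli bioparticles for 2 h at 37 °C in dark; trypan blue quench 1 min; bottom-read fluorescence Ex480/Em520; fold change vs vehicle, n = 3.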

HEK293 = assay: Agonist activity at ALX/FPR2 receptor (unknown origin) expressed in HEK-293 cells assessed as increase in calcium flux at 0.01 to 100 nM by Fluo-4 staining based assay; assay type: cell-based; conditions: Homo sapiens, filed as agonist, dose 0.01-100 nM
Summary of the method: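 HEK-293 cells stably double-transfected with ALX/FPR2 and Gαq (Geneticin 500 and Hygromycin 100 μg/mL selection); wild-type HEK-293 as specificity control. Cultured 18 h, loaded with Fluo-4 (37 °C, 1 h), compounds injected in-reader (10 pM–100 nM). Baseline-to-peak calcium fluorescence difference expressed as % of LXA₄ peak; ATP 1 μM and W-peptide 2 nM positive controls; n = 3 independent experiments.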

THP-1 [18] = assay: Anti-inflammatory activity against human THP-1 monocytes assessed as […] in LPS-induced IL-8 release at 1 nM by multiplex chemiluminescence detection method; assay type: functional, cell-based; summary of the method: as §1
[19] = biological target: T1, Nuclear factor NF-kappa-B complex (Homo sapiens); assay: Inhibition of TNFalpha-stimulated NF-kappaB activity (unknown origin) expressed in mouse primary smooth muscle cells at 0.1 nM pretreated for 30 mins followed by TNFalpha stimulation and incubated for 24 hrs by SEAP reporter gene assay; assay type: cell-based; conditions: time 24.5 hrs; summary of the method: as §6
Mus musculus [20] = assay: Anti-inflammatory activity in zymosan-induced C57BL/6J mouse model of peritonitis assessed as reduced neutrophil influx at 6 ug/kg, ip treated 30 mins prior to zymosan administration (reference value: 100 %); design: scale not given: the % may be the effect or the level left; conditions: 0.5 h
Mus musculus [21] = assay: as §5, with “total number of polymorphonuclear cells” for “maximal response”, “6 ug/kg,” for “1 mg/kg,”, “4.7 +/- 0.5 x10^6 /ml)” for “100 %)”; assay type: functional; conditions: dose 6 µg/kg; time 24.5 hrs; summary of the method: as §3
THP-1 [22] = assay: Cytoprotection against LPS-stimulated human THP-1 monocytes toxicity assessed as fold reduction in LDH release at 0.001 to 1000 nM incubated for 24 hrs by LDH assay; assay type: functional; conditions: dose 0.001-1000 nM; summary of the method: as §4
Mus musculus [23] = assay: as §5, with “6 ug/kg,” for “1 mg/kg,”; assay type: functional; conditions: dose 6 µg/kg; time 24.5 hrs; summary of the method: as §3

CCC[C@@H](O)c1nc2ccccc2nc1/C=C/[C@@H](O)[C@@H](O)CCCC(=O)OC was tested. Which IC50 (THP-1 [1]) did it give?
Its IC50 is 1 pM.

And the Activity (THP-1 [2])?
The Activity was “Non-Toxic”.

And the Imax (THP-1 [3])?
The Imax was 85%.

What about the Imax [4] of the same compound?
Its Imax is 30%.

Which results are given for C[C@@H]1C[C@H]2[C@@H]3CCC4=CC(=O)C=C[C@]4(C)[C@@]3(F)[C@@H](O)C[C@]2(C)[C@@]1(O)C(=O)CO [DEXAMETHASONE]?
Activity (Mus musculus [5]): 33.5%; Activity (Mus musculus [6]): inactive; Activity (THP-1 [7]): inactive; Activity (Mus musculus [8]): 51%; Activity (Mus musculus [9]): inactive; Activity (THP-1 [10]): Non-Toxic; Activity (Mus musculus [11]): inactive

Which results are given for CCCCC[C@@H](O)c1nc2ccccc2nc1/C=C/[C@H]1OC(C)(C)O[C@H]1CCCC(=O)OC?
Activity (Mus musculus [12]): inactive; Activity (THP-1 [2]): Toxic

How did the Activity (THP-1 [2]) turn out when CCCCCCC[C@H](O)c1nc2ccccc2nc1/C=C/[C@@H](O)[C@@H](O)CCCC(=O)OC was run?
The Activity was “Non-Toxic”.

With CCCCC[C@H](O)c1nc2ccccc2nc1/C=C/[C@@H](O)[C@@H](O)CCCC(=O)OC as the compound, how does the Activity (THP-1 [13]) read?
The Activity was “inactive”.

And the Imax [4]?
Its Imax is 25%.

Which Activity (THP-1 [14]) does the source give for CCCCC[C@@H](O)c1c(/C=C/[C@@H](O)[C@@H](O)CCCC(=O)OC)nc(C)n1C here?
The Activity was “Non-Toxic”.

How did the Activity (THP-1 [15]) turn out when CCCCC[C@@H](O)c1ccccc1/C=C/[C@@H](O)[C@@H](O)CCCC(=O)OC was run?
The Activity was “inactive”.

And the inhibition [16]?
Its inhibition is “Active”.

And the Activity (THP-1 [14])?
Its Activity is “Non-Toxic”.

Which Activity (THP-1 [17]) does the source give for CCCCC[C@H](O)/C=C/C=C\C=C\C=C\[C@@H](O)[C@@H](O)CCCC(=O)O [LIPOXIN A4] here?
The Activity was “Active”.

What about the Activity (HEK293) of the same compound?
Its Activity is “Active”.

What about the Activity (THP-1 [18]) of the same compound?
Its Activity is “Active”.

And the Imax (THP-1 [13])?
Its Imax is 93%.

And the inhibition [19]?
The inhibition was “Active”.

How did the Activity (Mus musculus [20]) turn out when CCCCC[C@@H](O)c1nc2ccccc2nc1/C=C/[C@@H](O)[C@@H](O)CCCC(=O)OC was run?
The Activity was 22.5%.

What about the Activity (Mus musculus [21]) of the same compound?
The Activity was 3.2 10^6/ml.

And the Activity (Mus musculus [12])?
The Activity was “Active”.

What about the “fold change (FC)” value (THP-1 [22]) of the same compound?
The value was 1.3.

And the Activity (Mus musculus [6])?
Its Activity is “inactive”.

And the Activity (THP-1 [2])?
The Activity was “Non-Toxic”.

And the Activity (THP-1 [18])?
The Activity was “Active”.

And the Activity (Mus musculus [23])?
Its Activity is 68%.

And the Activity (Mus musculus [9])?
Its Activity is “inactive”.

And the Activity (Mus musculus [11])?
Its Activity is “inactive”.

What does the source list for CCC[C@H](O)c1nc2ccccc2nc1/C=C/[C@@H](O)[C@@H](O)CCCC(=O)OC?
IC50 (THP-1 [1]): 1 pM; Imax (THP-1 [3]): 85%; Imax [4]: 30%

Which Activity (THP-1 [2]) does the source give for CCCCC[C@H](O)c1nc2ccccc2nc1/C=C/[C@H]1OC(C)(C)O[C@H]1CCCC(=O)OC here?
The Activity was “Toxic”.
